Calls of active or inactive are those of the source. No cut-off for these calls is given here.
Experiments:
[1] = Cytotoxicity against BHK cells infected with West Nile virus replicon assessed as cell viability after 3 days by CellTiter 96 aqueous one solution cell proliferation assay; assay type: cell-based, Mesocricetus auratus; conditions: hamster, 72 h
In short: (§1)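 WNV replicon BHK cells, about 3 × 10^3/well, plated without antibiotic selection; next day compound in DMSO (10 μM final for screening, or eight serial dilutions), 3 days at 37°C, 5% CO2. Tetrazolium reagent, absorbance 450 nm, triplicate means versus DMSO wells; CC50 = 50% reduction in proliferation; CC50s mean ± SD of two experiments, top dose 200 μM.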

[2] = test system: dengue virus type 3; assay: Displacement of [3H]-SAM from biotinylated Dengue virus 3 methyltransferase expressed in Escherichia coli at 20 uM preincubated for 20 mins followed by [3H]-SAM addition measured after 15 mins by scintillation counting analysis
In short: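 Biotinylated refolded E. coli-expressed DENV3 MTase (580 nM) with SPA beads (1.5 mg/mL) and 20 μM competitor (compound, SAM or sinefungin) in Tris pH 7.5 buffer with NaCl, KCl, MgCl2, MnCl2, CHAPS, 20 min at 23°C; 3H-SAM (425 nM) added, 15 min at 23°C, centrifuged, scintillation proximity counting.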

[3] = test system: West Nile virus; assay: Antiviral activity against West Nile virus infected in BHK-WII RepRen1B cells assessed as inhibition of viral replication after 3 days by luciferase reporter gene assay; assay type: functional, organism-based; conditions: 72 h
[4] = test system: Human betaherpesvirus 5; assay: Antiviral activity against Human cytomegalovirus; assay type: functional, organism-based
[5] = Cytotoxicity against BHK cells infected with West Nile virus replicon assessed as cell viability at 10 uM after 3 days by CellTiter 96 aqueous one solution cell proliferation assay relative to control; assay type: cell-based, Mesocricetus auratus; conditions: hamster, bhk, 72 h, 10 µM; in short: as §1
[6] = target: Human immunodeficiency virus type 1 reverse transcriptase (Human immunodeficiency virus 1) (UniProt Q72547); assay: Inhibition of HIV1 reverse transcriptase
[7] = Cytotoxicity against BHK cells infected with Dengue virus replicon assessed as cell viability at 10 uM after 3 days by CellTiter 96 aqueous one solution cell proliferation assay relative to control; assay type: cell-based, Mesocricetus auratus; conditions: hamster, bhk, 72 h, 10 µM
In short: as §1, with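 “DENV” for “WNV”, “1.5” for “about 3”, “Tetrazolium (MTS-type)” for “Tetrazolium”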

[8] = test system: Human immunodeficiency virus 1; assay: Antiviral activity against HIV1; assay type: functional, organism-based
[9] = test system: Dengue virus; assay: Antiviral activity against Dengue virus infected in BHK pD2-hRucPac-2ATG cells assessed as inhibition of viral replication at 10 uM after 3 days by luciferase reporter gene assay relative to control; assay type: functional; conditions: 72 h
In short: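 Renilla luciferase-bearing DENV subgenomic replicon BHK cells, kept on 3 μg/mL puromycin, seeded at 1.5 × 10^3/well without selection. Next day, 10 μM final compound in DMSO added to triplicate wells; MPA 1 μM as control inhibitor. After 3 days, medium swapped for live-cell Renilla substrate (1:1000, phenol-red-free DME, 10% FBS). Luminescence read; triplicate mean compared with DMSO-only wells.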

[10] = test system: Hepatitis C virus; assay: Antiviral activity against HCV; assay type: functional, organism-based; conditions: Hepacivirus hominis
[11] = test system: West Nile virus; assay: Antiviral activity against West Nile virus infected in BHK-WII RepRen1B cells assessed as inhibition of viral replication at 10 uM after 3 days by luciferase reporter gene assay relative to control; assay type: functional; conditions: 72 h
In short: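 Compound (DMSO, 10 μM final) added next day in triplicate; lycorine 1 μM served as control inhibitor. Three days on, live-cell Renilla substrate (1:1000 in phenol-red-free DME, 10% FBS) replaced medium. Luminescence measured; triplicate means compared with DMSO-alone wells.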

[12] = test system: unidentified influenza virus; assay: Antiviral activity against Influenzae virus; assay type: functional, organism-based

Row | Compound | CC50 [1] [µM] | inhibition [2] | EC50 [3] [µM] | Activity [4] | Activity [5] [%] | inhibition [6] | Activity [7] [%] | Activity [8] | inhibition at 10 µM [9] [%] | Activity [10] | inhibition at 10 µM [11] [%] | Activity [12]
1 | Cc1cn([C@H]2C[C@H](NC(=O)NC34CC5CC(CC(C5)C3)C4)[C@@H](CO[Si](C)(C)C(C)(C)C)O2)c(=O)[nH]c1=O | 16 | Active | 10 |  |  |  |  |  |  |  |  | 
2 | C[S+](CC[C@H](N)C(=O)[O-])C[C@H]1O[C@@H](n2cnc3c(N)ncnc32)[C@H](O)[C@@H]1O (some centres not stated) |  | Active |  |  |  |  |  |  |  |  |  | 
3 | COc1ccc2cc(-c3cnnn3[C@H]3C[C@H](n4cc(C)c(=O)[nH]c4=O)O[C@@H]3CO[Si](c3ccccc3)(c3ccccc3)C(C)(C)C)ccc2c1 |  |  |  | inactive | 38 | inactive | 11 | inactive | 100 | inactive | 99 | inactive
4 | Cc1cn([C@H]2C[C@H](NC(=O)c3ccc4ccccc4n3)[C@@H](CO[Si](C)(C)C(C)(C)C)O2)c(=O)[nH]c1=O |  |  |  | inactive | 89 | inactive | 98 | inactive | 51 | inactive | 24 | inactive
5 | Nc1ncnc2c1ncn2[C@@H]1O[C@H](C[C@@H](N)CC[C@H](N)C(=O)O)[C@@H](O)[C@H]1O |  | Active |  |  |  |  |  |  |  |  |  | 
6 | Cc1cn([C@H]2C[C@H](n3nncc3-c3ccc(Oc4ccccc4)cc3)[C@@H](CO[Si](C)(C)C(C)(C)C)O2)c(=O)[nH]c1=O |  |  |  | inactive | 79 | inactive | 73 | inactive | 95 | inactive | 95 | inactive
7 | Cc1cn([C@H]2C[C@H](N3C(=O)CSC3c3c4ccccc4cc4ccccc34)[C@@H](CO[Si](C)(C)C(C)(C)C)O2)c(=O)[nH]c1=O (mixture of isomers) | 27 | Active | 9 | inactive | 90 | inactive | 97 | inactive | 46 | inactive | 85 | inactive
8 | Cc1cn([C@H]2C[C@H](N3C(=O)CSC3c3ccccc3)[C@@H](CO[Si](C)(C)C(C)(C)C)O2)c(=O)[nH]c1=O (mixture of isomers) |  |  |  | inactive | 94 | inactive | 98 | inactive | 22 | inactive | 26 | inactive
9 | Cc1cn([C@H]2C[C@H](NC(=O)c3c4ccccc4cc4ccccc34)[C@@H](CO[Si](C)(C)C(C)(C)C)O2)c(=O)[nH]c1=O |  |  |  | inactive | 100 | inactive | 98 | inactive | 7.6 | inactive | 0 | inactive
10 | Cc1cn([C@H]2C[C@H](n3nncc3-c3cc4ccccc4c4ccccc34)[C@@H](CO[Si](C)(C)C(C)(C)C)O2)c(=O)[nH]c1=O |  |  |  | inactive | 69 | inactive | 100 | inactive | 21 | inactive | 99 | inactive
11 | Cc1cn([C@H]2C[C@H](n3cc(-c4cc5ccccc5c5ccccc45)nn3)[C@@H](CO[Si](C)(C)C(C)(C)C)O2)c(=O)[nH]c1=O |  |  |  | inactive | 100 | inactive | 81 | inactive | 77 | inactive | 97 | inactive
12 | Cc1cn([C@H]2C[C@H](NC(=O)c3c[nH]c4ccccc34)[C@@H](CO[Si](C)(C)C(C)(C)C)O2)c(=O)[nH]c1=O |  |  |  | inactive | 93 | inactive | 27 | inactive | 90 | inactive | 19 | inactive
13 | Cc1cn([C@H]2C[C@H](NC(=O)c3ccc4ccccc4c3)[C@@H](CO[Si](C)(C)C(C)(C)C)O2)c(=O)[nH]c1=O |  |  |  | inactive | 51 | inactive | 10 | inactive | 98 | inactive | 99 | inactive
14 | Cc1cn([C@H]2C[C@H](NC(=O)C(c3ccccc3)(c3ccccc3)c3ccccc3)[C@@H](CO[Si](C)(C)C(C)(C)C)O2)c(=O)[nH]c1=O | 15 | Active | 9.9 | inactive | 100 | inactive | 100 | inactive | 28 | inactive | 54 | inactive
15 | Cc1cn([C@H]2C[C@H](NC(=O)c3cccc4ccccc34)[C@@H](CO[Si](C)(C)C(C)(C)C)O2)c(=O)[nH]c1=O | > 200 | Active | 33 | inactive | 94 | inactive | 99 | inactive | 11 | inactive | 37 | inactive
16 | Cc1cn([C@H]2C[C@H](n3nncc3COc3ccccc3)[C@@H](CO[Si](C)(C)C(C)(C)C)O2)c(=O)[nH]c1=O |  |  |  | inactive | 100 | inactive | 84 | inactive | 28 | inactive | 50 | inactive
17 | Cc1cn([C@H]2C[C@H](N)[C@@H](CO[Si](C)(C)C(C)(C)C)O2)c(=O)[nH]c1=O |  |  |  | inactive | 100 | inactive | 100 | inactive | 0 | inactive | 0 | inactive
18 | Cc1cn([C@H]2C[C@H](n3nncc3-c3ccc(-c4ccccc4)cc3)[C@@H](CO[Si](C)(C)C(C)(C)C)O2)c(=O)[nH]c1=O |  |  |  | inactive | 10 | inactive | 47 | inactive | 99 | inactive | 100 | inactive
19 | COc1ccc2cc(-c3cnnn3[C@H]3C[C@H](n4cc(C)c(=O)[nH]c4=O)O[C@@H]3CO[Si](C(C)C)(C(C)C)C(C)C)ccc2c1 |  |  |  | inactive | 67 | inactive | 53 | inactive | 98 | inactive | 98 | inactive
20 | Cc1cn([C@H]2C[C@H](n3nncc3C3CC3)[C@@H](CO[Si](C)(C)C(C)(C)C)O2)c(=O)[nH]c1=O |  |  |  | inactive | 100 | inactive | 93 | inactive | 6.4 | inactive | 21 | inactive
